Test results as given in ChEMBL document CHEMBL1629705, “PSI-7851, a pronucleotide of beta-D-2'-deoxy-2'-fluoro-2'-C-methyluridine monophosphate, is a potent and pan-genotype inhibitor of hepatitis C virus replication” (Antimicrob Agents Chemother, 2010).
Activity calls are given as the source filed them. The rule behind the calls is not given here.

Tests used:
[1] = molecular target: T1, DNA polymerase alpha catalytic subunit (Homo sapiens, UniProt P09884); experiment: Inhibition of human DNA polymerase alpha assessed as incorporation of [alpha-32P]dCTP up to 1mM preincubated for 30 mins by whatman DE81 paper binding assay
T1 sequence (P09884 whole entry): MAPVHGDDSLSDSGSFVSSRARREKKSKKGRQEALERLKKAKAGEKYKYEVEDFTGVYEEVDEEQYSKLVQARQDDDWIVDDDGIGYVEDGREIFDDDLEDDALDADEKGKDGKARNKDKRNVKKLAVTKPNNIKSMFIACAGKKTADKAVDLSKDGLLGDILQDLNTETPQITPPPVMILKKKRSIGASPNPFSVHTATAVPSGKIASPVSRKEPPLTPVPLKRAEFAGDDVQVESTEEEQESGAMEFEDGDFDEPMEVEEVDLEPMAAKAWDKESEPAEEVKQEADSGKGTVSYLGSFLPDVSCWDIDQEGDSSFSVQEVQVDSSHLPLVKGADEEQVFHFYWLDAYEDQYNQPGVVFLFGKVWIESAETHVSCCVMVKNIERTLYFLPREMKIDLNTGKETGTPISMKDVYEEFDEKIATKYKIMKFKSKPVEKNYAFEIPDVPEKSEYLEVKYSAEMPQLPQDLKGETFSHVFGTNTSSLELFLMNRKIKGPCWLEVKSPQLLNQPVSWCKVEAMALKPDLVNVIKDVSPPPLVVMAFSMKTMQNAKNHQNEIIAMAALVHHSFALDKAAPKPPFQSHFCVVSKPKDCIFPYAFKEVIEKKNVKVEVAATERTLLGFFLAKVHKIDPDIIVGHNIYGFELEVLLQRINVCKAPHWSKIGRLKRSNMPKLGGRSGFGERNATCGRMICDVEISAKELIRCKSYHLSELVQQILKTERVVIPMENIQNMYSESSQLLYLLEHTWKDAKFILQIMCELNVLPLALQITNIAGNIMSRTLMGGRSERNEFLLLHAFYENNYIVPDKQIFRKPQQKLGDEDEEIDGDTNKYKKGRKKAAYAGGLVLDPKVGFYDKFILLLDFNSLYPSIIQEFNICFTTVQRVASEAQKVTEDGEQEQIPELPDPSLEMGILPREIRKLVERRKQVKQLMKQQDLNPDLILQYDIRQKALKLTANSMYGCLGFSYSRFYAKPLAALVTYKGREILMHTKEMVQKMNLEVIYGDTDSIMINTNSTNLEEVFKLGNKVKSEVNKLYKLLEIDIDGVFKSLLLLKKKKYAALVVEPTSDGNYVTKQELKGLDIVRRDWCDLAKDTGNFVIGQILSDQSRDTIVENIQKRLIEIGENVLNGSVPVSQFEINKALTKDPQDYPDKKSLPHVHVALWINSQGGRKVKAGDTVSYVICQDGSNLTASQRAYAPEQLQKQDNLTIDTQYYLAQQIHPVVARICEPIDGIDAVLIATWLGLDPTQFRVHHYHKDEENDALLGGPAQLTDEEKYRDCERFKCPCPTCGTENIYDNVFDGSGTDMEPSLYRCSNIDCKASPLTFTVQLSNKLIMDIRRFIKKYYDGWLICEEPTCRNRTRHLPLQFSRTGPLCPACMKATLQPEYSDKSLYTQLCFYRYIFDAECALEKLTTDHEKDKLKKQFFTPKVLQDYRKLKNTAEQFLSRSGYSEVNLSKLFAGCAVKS
Procedure, shortened: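 Human DNA polymerase α (20 μg/ml) or γ (50 μg/ml) in 50 mM Tris pH 7.5, 50 mM NaCl, activated calf thymus DNA, 20 μM each dNTP, [α-32P]dCTP, 5 mM MgCl2. Nucleotide inhibitor up to 1 mM. 37°C, quenched with EDTA at 30 min. Product measured by DE81 paper binding; IC50 by nonlinear fit.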

[2] = Inhibition of Hepatitis C virus genotype 3a recombinant NS5B polymerase after 3 hrs by phosphor imaging; parameters: species or system Hepatitis C virus subtype 3a
Procedure, shortened: (§1)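 C-terminal Δ21-truncated NS5B: 1b Con1 and 2a JFH-1 expressed in E. coli; 3a and 4a cloned from patient serum. Mix: 1 μM each NTP, [α-32P]UTP, 20 ng/μl genotype 1b(−) IRES RNA template, 40 ng/μl enzyme, 1 mM MgCl2, 0.75 mM MnCl2, 2 mM DTT, 50 mM HEPES pH 7.5. Run at 27°C: 30 min (1b, 2a) or 3 h (3a, 4a). EDTA quench, products on membrane read by phosphorimager. Duplicates; IC50 calculated.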

[3] = Inhibition of Hepatitis C virus genotype 4a recombinant NS5B polymerase after 3 hrs by phosphor imaging; parameters: species or system Hepatitis C virus subtype 4a; procedure, shortened: as §1
[4] = Cytotoxicity against human HepG2 cells; type: cell-based
Procedure, shortened: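 Cells treated 8 days with compound serially diluted from 100 μM in DMSO-containing medium, gemcitabine (1 μM) or DMSO control. Viability by MTS-type tetrazolium assay, absorbance at 490 nm with medium-only blanks. Value derived by comparison with DMSO control wells.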

Hepatitis C virus [5] = experiment: Antiviral activity against Hepatitis C virus assessed as clearance of HCV from replicon cells at 1 uM; type: functional, organism-based; settings: Hepacivirus hominis
Procedure, shortened: (§2)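 ET-lunet replicon cells, 1 × 10^5/well, no G418, with compound at 0.1, 1 or 2 μM (final DMSO 0.5%). Passaged 1:3 or 1:4 every 3–4 days for 3 weeks with fresh compound, then 3 more weeks with 0.25 mg/ml G418 and no inhibitor. HCV RNA by RT-PCR normalized to rRNA (ΔΔCt vs DMSO) at each passage. Crystal violet colony staining at 6 weeks.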

[6] = Cytotoxicity against human BxPC3 cells assessed as effect on cellular GAPDH RNA level after 8 days by quantitative real-time PCR; type: cell-based, BXPC-3
[7] = Cytotoxicity against human CEM cells assessed as effect on cellular GAPDH RNA level after 8 days by quantitative real-time PCR; type: cell-based; settings: CEM (CCRF-CEM) cells
[8] = Cytotoxicity against HFF; type: cell-based; settings: human, HFF cells
Hepatitis C virus [9] = experiment: Antiviral activity against Hepatitis C virus assessed as inhibition of viral rebound at 2 uM after 3 weeks in presence of G418; type: functional, organism-based; settings: Hepacivirus hominis; procedure, shortened: as §2
Hepatitis C virus [10] = experiment: Antiviral activity against Hepatitis C virus H77; type: functional, organism-based, Hepacivirus hominis; settings: genotype 1a H77
[11] = Cytotoxicity against human HepG2 cells assessed as inhibition of mitochondrial DNA synthesis; type: cell-based
Procedure, shortened: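 HepG2 or CEM cells incubated 14 days with compound up to 100 μM, ddC as control. Medium and compound replenished on days 7 and 11. Mitochondrial COXII gene and nuclear rDNA measured by multiplex quantitative RT-PCR.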

[12] = Cytotoxicity against human erythroid progenitor cells after 14 to 16 days by colony formation assay; type: cell-based
Procedure, shortened: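 Normal human bone marrow erythroid and myeloid progenitors, 2 × 10^4 cells per culture in methylcellulose with rh-SCF 50 ng/ml, rh-IL-3 10 ng/ml, rh-GM-CSF 10 ng/ml and rh-EPO 3 U/ml. Compound up to 50 μM, DMSO control 0.1%, 14–16 days.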

[13] = molecular target: DNA-directed RNA polymerase II subunit RPB1 (Homo sapiens, UniProt P24928); experiment: Inhibition of human RNA polymerase at 2 uM

C[C@@]1(F)[C@H](O)[C@@H](COP(=O)(O)OP(=O)(O)OP(=O)(O)O)O[C@H]1n1ccc(=O)[nH]c1=O [GS-461203]
IC50 [1]: 550000 nM | IC50 [2]: 700 nM | IC50 [3]: 2600 nM

CC(C)OC(=O)[C@H](C)NP(=O)(OC[C@H]1O[C@@H](n2ccc(=O)[nH]c2=O)[C@](C)(F)[C@@H]1O)Oc1ccccc1 (some centres undefined)
CC90 [4]: 12800 nM | Activity (Hepatitis C virus [5]): Active | CC50 at 192 h [6]: > 100000 nM | CC50 at 192 h [7]: > 100000 nM | CC50 [8]: > 100000 nM | inhibition (Hepatitis C virus [9]): Active | EC50 (Hepatitis C virus [10]): 190 nM | EC90 (Hepatitis C virus [10]): 340 nM | CC90 [11]: < 3000 nM | CC50 [12]: > 50000 nM | fold change (FC) [13]: 5
